Experimental data taken from BindingDB's records for doi:10.1021/jm0600794 (University of Innsbruck, 2006).

Biological target: T1, Glucocorticoid receptor (Homo sapiens, UniProt P04150)
T1 sequence (P04150 whole entry): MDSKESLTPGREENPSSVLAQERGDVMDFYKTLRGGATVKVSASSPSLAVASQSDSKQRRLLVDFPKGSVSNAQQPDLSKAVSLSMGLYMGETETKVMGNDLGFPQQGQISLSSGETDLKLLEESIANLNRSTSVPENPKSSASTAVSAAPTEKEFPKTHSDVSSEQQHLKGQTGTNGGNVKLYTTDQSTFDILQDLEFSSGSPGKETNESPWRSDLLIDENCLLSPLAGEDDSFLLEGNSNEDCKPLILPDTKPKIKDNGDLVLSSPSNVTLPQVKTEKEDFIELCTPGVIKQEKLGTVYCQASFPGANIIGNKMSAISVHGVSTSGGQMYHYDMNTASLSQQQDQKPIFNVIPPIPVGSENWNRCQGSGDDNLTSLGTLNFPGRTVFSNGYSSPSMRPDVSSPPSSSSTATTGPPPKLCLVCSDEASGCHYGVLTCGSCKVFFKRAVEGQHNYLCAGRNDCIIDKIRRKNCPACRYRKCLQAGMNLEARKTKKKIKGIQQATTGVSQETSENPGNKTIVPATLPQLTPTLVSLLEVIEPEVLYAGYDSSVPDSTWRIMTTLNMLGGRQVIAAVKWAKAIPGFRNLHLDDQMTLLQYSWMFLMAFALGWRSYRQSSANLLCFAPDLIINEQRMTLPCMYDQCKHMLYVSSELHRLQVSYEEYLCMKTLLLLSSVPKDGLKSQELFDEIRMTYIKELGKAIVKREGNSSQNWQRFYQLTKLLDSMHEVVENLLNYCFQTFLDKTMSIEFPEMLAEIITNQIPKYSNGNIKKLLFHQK
Assay: Inhibition of GR-mediated transactivation of galactosidase reporter gene in HEK293 cells expressing 11betaHSD1
How it was run: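 HEK-293 cells transfected with pMMTV-LacZ, pCMV-LUC, GR, 11β-HSD1 and H6PDH plasmids. After 6 h, washed into steroid-free medium, then 24 h with 250 nM cortisone and graded inhibitor. β-Galactosidase normalized to luciferase, as % of steroid-only control. IC50 from four independent experiments, means ± SD.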

CC(=O)OC1CC[C@]2(C)C3=C(C(=O)C[C@H]2C1(C)C)[C@]1(C)CCC(C(C)CCC(=O)O)[C@@]1(C)CC3=O (stereo partly drawn) [4-((5R,10S,13R,14R)-3-acetoxy-4,4,10,13,14-pentamethyl-7,11-dioxo-2,3,4,5,6,7,10,11,12,13,14,15,16,17-tetradecahydro-1H-cyclopenta[a]phenanthren-17-yl)pentanoic acid]
IC50: 2090 nM
